In ChEMBL document CHEMBL4014306, “Pyrazolopyrimidines as Potent Stimulators for Transient Receptor Potential Canonical 3/6/7 Channels” (J Med Chem, 2017):

How the values were obtained:
Assay type in all cases: cell-based; call rule not given here
[1] = target: T1, Short transient receptor potential channel 4 (Mus musculus, UniProt Q9QUQ5); test: Antagonist activity at mouse TRPC4beta expressed in HEK293 cells co-expressing MOR decrease in DAMGO-evoked intracellular calcium level by Fluo-8-AM dye-based fluorescence assay
T1 sequence (Q9QUQ5 whole entry): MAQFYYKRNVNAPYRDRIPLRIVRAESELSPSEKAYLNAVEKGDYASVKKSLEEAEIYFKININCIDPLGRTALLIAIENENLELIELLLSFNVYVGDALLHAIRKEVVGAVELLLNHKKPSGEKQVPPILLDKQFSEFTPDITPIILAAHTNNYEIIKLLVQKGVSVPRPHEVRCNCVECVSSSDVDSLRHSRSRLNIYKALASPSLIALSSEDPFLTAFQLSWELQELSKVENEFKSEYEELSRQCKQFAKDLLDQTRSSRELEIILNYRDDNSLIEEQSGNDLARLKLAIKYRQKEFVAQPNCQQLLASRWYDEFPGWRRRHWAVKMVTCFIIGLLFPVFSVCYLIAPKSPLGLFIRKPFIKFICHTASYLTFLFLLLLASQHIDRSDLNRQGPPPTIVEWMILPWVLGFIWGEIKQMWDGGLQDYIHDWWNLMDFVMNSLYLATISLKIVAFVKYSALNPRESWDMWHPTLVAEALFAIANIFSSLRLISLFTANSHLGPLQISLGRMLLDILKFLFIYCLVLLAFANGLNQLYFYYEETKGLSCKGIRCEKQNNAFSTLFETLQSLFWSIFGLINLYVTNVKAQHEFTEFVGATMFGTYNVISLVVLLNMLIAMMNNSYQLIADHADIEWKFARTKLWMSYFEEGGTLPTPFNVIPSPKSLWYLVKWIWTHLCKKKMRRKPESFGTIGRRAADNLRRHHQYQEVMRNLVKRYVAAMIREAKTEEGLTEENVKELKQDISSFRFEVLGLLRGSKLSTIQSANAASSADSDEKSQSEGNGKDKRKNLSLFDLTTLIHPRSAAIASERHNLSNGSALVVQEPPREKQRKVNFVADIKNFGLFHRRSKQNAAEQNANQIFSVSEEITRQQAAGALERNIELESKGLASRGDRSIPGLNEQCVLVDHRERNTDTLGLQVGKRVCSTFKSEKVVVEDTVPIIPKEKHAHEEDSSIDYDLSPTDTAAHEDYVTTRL
Procedure, shortened: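 MOR/TRPC4β HEK293 cells loaded with Ca2+ dye. Compound given before 1 μM DAMGO. IC50 estimated from one experiment in triplicate.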

[2] = target: T2, Short transient receptor potential channel 6 (Mus musculus, UniProt Q61143); test: Agonist activity at mouse TRPC6 expressed in HEK293 cells co-expressing Gq11-PLCbeta fused M5 receptor assessed as increase in intracellular calcium level measured for 2.5 mins by Fluo-8-AM dye-based fluorescence assay
T2 sequence (Q61143 whole entry): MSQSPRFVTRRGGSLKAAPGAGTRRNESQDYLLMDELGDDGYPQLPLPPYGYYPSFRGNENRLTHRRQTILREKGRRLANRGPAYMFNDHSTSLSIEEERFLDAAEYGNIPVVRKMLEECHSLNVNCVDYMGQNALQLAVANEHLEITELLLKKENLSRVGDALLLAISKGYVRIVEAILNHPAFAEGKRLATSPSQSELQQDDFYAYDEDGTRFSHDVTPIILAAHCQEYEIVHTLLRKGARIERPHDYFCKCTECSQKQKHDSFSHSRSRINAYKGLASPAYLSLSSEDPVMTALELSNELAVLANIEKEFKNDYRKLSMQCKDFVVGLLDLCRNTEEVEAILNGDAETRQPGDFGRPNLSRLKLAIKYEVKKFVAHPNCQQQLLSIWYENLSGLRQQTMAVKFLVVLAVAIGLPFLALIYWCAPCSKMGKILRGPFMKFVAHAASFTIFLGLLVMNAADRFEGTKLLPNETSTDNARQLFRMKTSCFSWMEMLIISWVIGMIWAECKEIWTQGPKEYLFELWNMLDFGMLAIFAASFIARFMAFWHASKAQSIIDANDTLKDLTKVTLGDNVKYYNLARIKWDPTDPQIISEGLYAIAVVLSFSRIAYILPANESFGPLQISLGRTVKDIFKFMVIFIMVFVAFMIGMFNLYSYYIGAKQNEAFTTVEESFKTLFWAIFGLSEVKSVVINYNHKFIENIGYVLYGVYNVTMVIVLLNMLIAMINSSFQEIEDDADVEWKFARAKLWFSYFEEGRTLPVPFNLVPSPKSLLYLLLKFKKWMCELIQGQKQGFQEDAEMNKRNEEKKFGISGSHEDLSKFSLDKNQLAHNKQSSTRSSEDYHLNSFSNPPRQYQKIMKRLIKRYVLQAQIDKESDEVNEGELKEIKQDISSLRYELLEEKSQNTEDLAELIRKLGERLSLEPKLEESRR

HEK293 = test: Induction of intracellular calcium level in HEK293 cells at 100 uM measured for 2.5 mins by Fluo-4-AM dye based FLIPR assay; details: human, hek293, 2.5 min

SMILES	IC50 [1]	EC50 [2]	EC50 ([2]; read-out: EC50) [µM]	IC50 ([1]; read-out: IC50) [µM]	Activity (HEK293)
CCC(=O)N1CCC(C)(c2cc(O)n3nc(C)c(-c4ccc(F)cc4)c3n2)CC1	Not Active	Not Active			
CCOC(=O)N1CCC(c2cc(O)n3nc(C)c(-c4ccc([N+](=O)[O-])cc4)c3n2)CC1	Not Active		2		
Cc1nn2c(O)cc(C3CCN(C(=O)c4ccc(Br)nc4)CC3)nc2c1-c1ccc(F)cc1			12.3	10	
CCC(=O)N1CCC(c2cc(O)n3nc(C)c(-c4ccc(F)cc4)c3n2)CC1			28.8	35	
COc1ccc(S(=O)(=O)N2CCC(C)(c3cc(O)n4nc(C)c(-c5ccc(F)cc5)c4n3)CC2)cc1	Not Active	Not Active			
Cc1nn2c(O)cc(C3(C)CCN(C(=O)OC(C)(C)C)CC3)nc2c1-c1ccc(F)cc1	Not Active	Not Active			
CCOC(=O)N1CCC(C)(c2cc(O)n3nc(C)c(-c4ccc([N+](=O)[O-])cc4)c3n2)CC1	Not Active		8		
C[N+](C)(C)CCOC(N)=O.[Cl-] [CARBACHOL]					Toxic
Cc1nn2c(O)cc(C3CCN(C(=O)C(C)(C)C)CC3)nc2c1-c1ccc(F)cc1	Not Active	Not Active			
COc1ccc(CC(=O)N2CCC(C)(c3cc(O)n4nc(C)c(-c5ccc([N+](=O)[O-])cc5)c4n3)CC2)cc1OC	Not Active	Not Active			
Cc1nn2c(O)cc(C3CCN(C(=O)OC(C)(C)C)CC3)nc2c1-c1ccc(Cl)cc1	Not Active	Not Active			
Cc1nn2c(O)cc(C3(C)CCN(C(=O)C(C)(C)C)CC3)nc2c1-c1ccc(F)cc1	Not Active	Not Active			
Cc1nn2c(O)cc(C3(C)CCN(S(=O)(=O)c4c(F)cccc4F)CC3)nc2c1-c1ccc([N+](=O)[O-])cc1	Not Active	Not Active			
